Data: ChEMBL document CHEMBL4732211, “Multifunctional agents based on benzoxazolone as promising therapeutic drugs for diabetic nephropathy” (Eur J Med Chem, 2021)
pIC50: −log10 of the molar value. Activity calls are given as the source filed them. The calls are words filed in the database; no cut-off is given here.

Assays:
Rattus norvegicus = species on record: Rattus norvegicus; assay: Selectivity index, ratio of IC50 for Wistar rat kidney ALR1 to IC50 for Wistar rat lens ALR2
Outline: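 Aldose reductases (ALR2, ALR1) prepared from Wistar rats (200-250 g). NADPH loss followed at 340 nm for 4 min after substrate start, following 10 min preincubation. ALR2: pH 6.2 phosphate, 30 °C, NADPH 0.10 mM, D,L-glyceraldehyde 10 mM. ALR1: pH 7.2, 37 °C, NADPH 0.12 mM, D-glucuronate 20 mM. 0.5% DMSO; non-enzymatic rate subtracted. IC50 from log dose-response with ≥3 concentrations (20-80% inhibition), triplicate.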

[1] = molecular target: Aldo-keto reductase family 1 member A1 (Rattus norvegicus, UniProt P51635); assay: Inhibition of Wistar rat kidney ALR1 assessed as reduction in NADPH oxidation using sodium D-glucuronate and NADPH as substrate preincubated for 10 mins followed by substrate addition and measured for 4 mins by spectrophotometric analysis; type: tissue-based
Chain of Aldo-keto reductase family 1 member A1 (P51635 whole entry, looked up): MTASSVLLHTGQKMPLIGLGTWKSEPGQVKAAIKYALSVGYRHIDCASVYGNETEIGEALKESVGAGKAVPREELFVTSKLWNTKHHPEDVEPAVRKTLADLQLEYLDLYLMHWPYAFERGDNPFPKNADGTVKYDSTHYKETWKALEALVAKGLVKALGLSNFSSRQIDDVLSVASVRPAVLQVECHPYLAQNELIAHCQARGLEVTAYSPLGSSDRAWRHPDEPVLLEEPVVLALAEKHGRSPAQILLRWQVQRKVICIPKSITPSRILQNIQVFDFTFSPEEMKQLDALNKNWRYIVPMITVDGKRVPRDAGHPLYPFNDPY

[2] = molecular target: Aldo-keto reductase family 1 member B1 (Rattus norvegicus, UniProt P07943); assay: Inhibition of Wistar rat lens ALR2 assessed as reduction in NADPH oxidation using D,L-glyceraldehyde and NADPH as substrate preincubated for 10 mins followed by substrate addition and measured for 4 mins by spectrophotometric analysis; type: tissue-based
[3] = Antioxidant activity assessed as DPPH radical scavenging activity at 10 uM after 30 mins by spectrophotometric analysis; type: functional
Outline: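 DPPH in methanol (1 mL, 0.025 mg/mL) plus methanol 1.9 mL and compound in methanol, final 100, 50 and 10 µM; absorbance at 517 nm. Scavenging % = 1 − (A_sample − A_blank)/A_control, where the blank is compound without DPPH. Trolox reference.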

Mus musculus [4] = assay: Antidiabetic activity in STZ-induced Kunming mouse model of diabetes assessed as reduction in blood glucose level at 80 mg/kg, po administered QD via gavage for 4 weeks and measured at week 2 to 4; type: functional, organism-based; conditions: time 2-4 weeks
Mus musculus [5] = assay: Reno-protective activity in STZ-induced Kunming mouse model of diabetes assessed as reduction in albumin to creatinine ratio at 80 mg/kg, po administered daily via gavage for 8 weeks; type: functional
Mus musculus [6] = assay: Reno-protective activity in STZ-induced Kunming mouse model of diabetes assessed as reduction in urinary total protein excretion at 80 mg/kg, po administered daily via gavage for 8 weeks and measured at week 4 relative to control; type: functional
Mus musculus [7] = assay: Antioxidant activity in STZ-induced diabetic Kunming mouse assessed as reduction in liver MDA level at 80 mg/kg, po administered daily via gavage for 8 weeks and measured at 6 hrs post-final drug dose relative to STZ-treated group; type: functional; conditions: 1344 h
Mus musculus [8] = assay: Reno-protective activity in STZ-induced Kunming mouse model of diabetes assessed as reduction in urinary total protein excretion at 80 mg/kg, po administered daily via gavage for 8 weeks and measured at week 8 relative to control; type: functional
Mus musculus [9] = assay: Inhibition of polyol pathway in STZ-induced Kunming mouse model of diabetes assessed as decrease in sorbitol level in kidney cortex at 80 mg/kg, po administered daily via gavage for 8 weeks and measured at 6 hrs post-final drug dose by fluorospectrophotometric analysis; type: functional
Mus musculus [10] = assay: Reno-protective activity in STZ-induced Kunming mouse model of diabetes assessed as reduction in urinary total protein excretion at 80 mg/kg, po administered daily via gavage for 8 weeks and measured at week 6 relative to control; type: functional

| SMILES | Ratio IC50 (Rattus norvegicus) | pIC50 [1] | pIC50 [2] | further results |
| --- | --- | --- | --- | --- |
| COc1ccc(CCc2cccc3c2oc(=O)n3CC(=O)O)cc1 | 1390 | 3.76 | 6.90 | – |
| COc1cc(CCc2cccc3c2oc(=O)n3CC(=O)O)ccc1O | 172 | 4.81 | 7.05 | Activity [3]: 22.7% |
| CC(/C=C1\SC(=S)N(CC(=O)O)C1=O)=C\c1ccccc1 | – | – | – | Activity (Mus musculus [4]): inactive; Activity (Mus musculus [5]): inactive; Activity (Mus musculus [6]; time 4.0 weeks): inactive; inhibition in vivo at 80 mg/kg (Mus musculus [7]): 65%; Activity (Mus musculus [8]): inactive; inhibition (Mus musculus [9]): Active; Activity (Mus musculus [10]; time 6.0 weeks): inactive |
| COc1ccc(/C=C/c2cccc3c2oc(=O)n3CC(=O)O)cc1 | 594 | 5.20 | 7.97 | – |
| COc1ccc(-c2cccc3c2oc(=O)n3CC(=O)O)cc1OC | 510 | 4.49 | 7.20 | – |
| O=C(O)Cn1c(=O)oc2cc(/C=C/c3ccc(O)cc3)ccc21 | 12400 | 3.24 | 7.33 | – |
| O=C(O)Cn1c(=O)oc2c(-c3ccc(C(F)(F)F)cc3)cccc21 | 1480 | 4.84 | 8.01 | – |
| O=C(O)Cn1c(=O)oc2c(/C=C/c3ccc(C(F)(F)F)cc3)cccc21 | 20100 | 2.54 | 6.84 | – |
| O=C(O)Cn1c(=O)oc2c(/C=C/c3ccc(O)c(O)c3)cccc21 | 17 | 6.10 | 7.34 | Activity [3]: 22.7% |
| COc1ccc(/C=C/c2cccc3c2oc(=O)n3CC(=O)O)cc1OC | 873 | 4.53 | 7.47 | – |
| CN(C)C(=N)NC(=N)N [METFORMIN] | – | – | – | inhibition (Mus musculus [5]): Active; inhibition in vivo at 80 mg/kg (Mus musculus [6]; 672 h, time 4 weeks): 6%; inhibition in vivo at 80 mg/kg (Mus musculus [7]): 43%; inhibition in vivo at 80 mg/kg (Mus musculus [8]; 1344 h): 18%; inhibition (Mus musculus [9]): inactive; inhibition in vivo at 80 mg/kg (Mus musculus [10]; 1008 h, time 6 weeks): 41% |
| COc1ccc(-c2cccc3c2oc(=O)n3CC(=O)O)c(OC)c1 | 847 | 4.14 | 7.07 | – |
| O=C(O)Cn1c(=O)oc2c(-c3ccc(-c4ccccc4)cc3)cccc21 | 82 | 5.21 | 7.12 | – |
| O=C(O)Cn1c(=O)oc2ccc(/C=C/c3ccccc3)cc21 | 77 | 4.76 | 6.65 | – |
| O=C(O)Cn1c(=O)oc2c(/C=C/c3ccc(O)cc3)cccc21 | 1940 | 4.17 | 7.46 | Activity [3]: 22.7% |
| O=C(O)Cn1c(=O)oc2c(-c3ccccc3)cccc21 | 3000 | 3.35 | 6.83 | – |

Further compounds by rising pIC50 [1], results first:

| Ratio IC50 (Rattus norvegicus) | pIC50 [1] | pIC50 [2] | SMILES | further results |
| --- | --- | --- | --- | --- |
| 31000 | 2.77 | 7.26 | O=C(O)Cn1c(=O)oc2c(/C=C/c3ccccc3)cccc21 | – |
| 6.6 | 3.44 | 4.26 | O=C(O)Cn1c(=O)oc2cccc(/C=C/c3ccccc3)c21 | – |
| 8200 | 3.76 | 7.67 | CC(C)(C)c1ccc(-c2cccc3c2oc(=O)n3CC(=O)O)cc1 | – |
| 2040 | 4.34 | 7.65 | O=C(O)Cn1c(=O)oc2c(-c3ccc(-c4cccc5ccccc45)cc3)cccc21 | – |
| 1260 | 4.51 | 7.61 | O=C(O)Cn1c(=O)oc2c(-c3ccc(CO)cc3)cccc21 | – |
| 387 | 5.05 | 7.64 | O=C(O)Cn1c(=O)oc2c(-c3ccc(-c4ccc5ccccc5c4)cc3)cccc21 | – |
| 17 | 5.18 | 6.41 | O=C(O)Cn1c(=O)oc2c(-c3ccc(O)c(O)c3)cccc21 | Activity [3]: 61.7% |
| 39 | 5.59 | 7.18 | O=C(O)Cn1c(=O)oc2cc(/C=C/c3ccccc3)ccc21 | – |
| 44 | 5.98 | 7.62 | COc1ccc(-c2cccc3c2oc(=O)n3CC(=O)O)cc1 | – |
